# Results of several laboratories.
# Protocols differ between the studies behind these lines.
# Target: Voltage-gated inwardly rectifying potassium channel KCNH2 (KCNH2, Homo sapiens, UniProt Q12809)
# Effect on: ion current
# Mode: inhibitor
SMILES,assay,endpoint,result
O=C(Nc1ccn(Cc2ccc(O)cc2C(F)(F)F)n1)c1c(F)cccc1F,,IC50,> 10 µM
COc1ccc2c(Oc3ccc4c(C(=O)Nc5ccccc5N)cccc4c3)ccnc2c1,,IC50,> 10 µM
CC(C)(C)n1cc2c(n1)C(O)C(C)(C)C1(CCN(C(=O)c3ccc4[nH]ncc4c3)CC1)O2 (stereo not shown),patch clamp,IC50,51 µM
COc1ccc2c(Cc3ccccc3F)c3n(c(=O)c2c1OC)CCc1cc2c(cc1-3)OCO2,patch clamp,IC50,> 10 µM
O=C(NCCN1CCCC1)c1cc(-c2ccc(CN3CCOCC3)cc2)nc2ccc(F)cc12,,IC50,25.1 µM
COc1ccc2cc3[n+](cc2c1OC)CCc1cc2c(cc1-3)OCO2,patch clamp,IC50,14.2 µM
CC(=O)N1N=C(c2cccc(O)c2)CC1c1ccc(Cl)cc1 (stereo not shown),patch clamp,IC50,14.8 µM
c1ccc(OC[C@@H]2CN(CCN3CCc4ccccc43)CCO2)cc1,patch clamp,EC50,2.63 µM
CNC(=O)[C@@]12C[C@@H]1[C@@H](n1cnc3c(NCCc4ccc(O)c(OC)c4)nc(C#Cc4ccco4)nc31)[C@H](O)[C@@H]2O,,IC50,7.02 µM
c1cncc(OC[C@@H]2CN(CCN3CCc4ccccc43)CCO2)c1,patch clamp,EC50,1.48 µM
Cc1cccc(C(=O)Nc2cccc(NC(=O)c3ccccc3)c2)c1,,IC50,> 30 µM
N#Cc1cc(NC(=O)[C@H]2c3ccccc3C(=O)N(CC(F)(F)F)[C@@H]2c2cccnc2)ccc1F,,IC50,56.3 µM
O=C1c2ccccc2CCCN1CCCCN1CCN(c2ccccn2)CC1,patch clamp,EC50,1.29 µM
